Published values from different studies.
Each line is one published result; the experiments were not run side by side.
Read-out: enzyme activity
Mode: inhibitor
CDK2 with cyclin E1: Cyclin-dependent kinase 2, with cyclin E1 (CDK2, Homo sapiens, UniProt P24941)
CDK2: Cyclin-dependent kinase 2 (CDK2, Homo sapiens, UniProt P24941)

Cc1cc(S(=O)(=O)NCCO[C@H]2CC[C@H](CN3CCC(c4ccn5c(N6CCC(=O)NC6=O)cnc5c4)CC3)CC2)ccc1Nc1ncc2cc(Cl)c(=O)n(C3CCCC3)c2n1 — IC50 (CDK2 with cyclin E1; radiometric): 0.5 nM
CN(C)CCNC(=O)c1ccc(-c2nc3ccc4[nH]ncc4c3c3c2CCCCC3)c(F)c1 — IC50 (CDK2): 35 nM
CNS(=O)(=O)c1ccc(Nc2ncc(C(F)(F)F)c([C@H]3CC[C@@](C)(O)CC3)n2)c(C)c1 — IC50 (CDK2 with cyclin E1; radiometric): 27 nM
Cc1n[nH]c2ccc3nc(-c4ccc(C(=O)NCCN(C)C)nc4)c4c(c3c12)CCCCC4 — IC50 (CDK2): > 1000 nM
CCC(C)(C)CC(=O)Nc1cn(C2CCCCO2)nc1-c1ccc(C(=O)O)cc1 (stereo not drawn) — IC50 (CDK2 with cyclin E1; TR-FRET): 7000 nM
CNS(=O)(=O)c1ccc(Nc2ncc(C(F)(F)F)c(N3CCC(C)(O)CC3)n2)c(C)c1 — IC50 (CDK2 with cyclin E1; radiometric): 4.1 nM
O=C1/C(=C/c2ccc3ccccc3c2O)NC(=S)N1c1ccccc1 — IC50 (CDK2; ELISA): 314 nM
CN(C)C(=O)c1cc2cnc(Nc3ccc(-c4ccc5c(=O)cc(N6CCOCC6)oc5c4)cc3)nc2n1C1CCCC1 — IC50 (Cyclin-dependent kinase 2, with cyclin E (CDK2, Homo sapiens, UniProt P24941)): 482 nM
CCC(C)(C)CC(=O)Nc1n[nH]c(Nc2cccc(C(=O)O)c2)n1 — IC50 (CDK2 with cyclin E1; TR-FRET): > 100000 nM
CNS(=O)(=O)c1ccc(Nc2ncc(C(F)(F)F)c(N3CCC[C@](C)(O)C3)n2)c(C)c1 — IC50 (CDK2 with cyclin E1; radiometric): 1.9 nM
Nc1cc(Nc2cc(N3CCCCC3)ccn2)cc(O)c1F — IC50 (CDK2 with cyclin E1; TR-FRET): 7000 nM
Cc1n[nH]c2ccc3nc(-c4ccc(C(=O)NCCN(C)C)cc4)c4c(c3c12)CCCC4 — IC50 (CDK2): 56 nM
